26 compounds from BindingDB's records for doi:10.1021/jm2007886 (Universidad Complutense De Madrid, 2011) can be followed below.

A word on the Ki: it is a dissociation constant, usually derived from enzyme kinetics or from competition with a known ligand. Higher therefore signals lower affinity.

Each structure is given as a SMILES string.

For assay [1], the target named is 5-hydroxytryptamine receptor 2A (Rattus norvegicus, UniProt P14842). The assay can be described thus: Displacement of [3H]ketanserin from 5HT2A receptor in Sprague-Dawley albinus rat frontal cortex membranes after 15 mins. Put shortly:
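Rat frontal cortex membranes (male Sprague–Dawley, 180–200 g). Nonspecific binding was set with 1 μM cinanserin.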

The target of assay [2] is T1, 5-hydroxytryptamine receptor 3A (Rattus norvegicus, UniProt P35563).
T1 sequence (P35563 whole entry): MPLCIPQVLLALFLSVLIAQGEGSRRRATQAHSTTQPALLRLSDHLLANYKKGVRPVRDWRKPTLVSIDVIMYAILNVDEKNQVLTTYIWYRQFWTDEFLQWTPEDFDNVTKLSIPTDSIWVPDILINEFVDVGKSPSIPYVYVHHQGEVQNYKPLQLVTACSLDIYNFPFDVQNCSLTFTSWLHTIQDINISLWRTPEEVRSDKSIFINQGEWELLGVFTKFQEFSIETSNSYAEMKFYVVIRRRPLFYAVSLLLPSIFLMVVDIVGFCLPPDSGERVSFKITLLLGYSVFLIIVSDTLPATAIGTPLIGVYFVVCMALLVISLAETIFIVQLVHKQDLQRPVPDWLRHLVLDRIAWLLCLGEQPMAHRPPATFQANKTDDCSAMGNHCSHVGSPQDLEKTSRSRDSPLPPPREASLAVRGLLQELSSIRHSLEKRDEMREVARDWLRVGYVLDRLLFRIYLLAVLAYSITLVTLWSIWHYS
The assay can be described thus: Displacement of [3H]-LY278584 from 5HT3 receptor in Sprague-Dawley albinus rat cerebral cortex membranes after 30 mins. On the technique in general: In a radioligand displacement assay an active substance lowers the binding of a labelled ligand.

The target of another assay is D(2) dopamine receptor (Rattus norvegicus, UniProt P61169). The assay can be described thus: Displacement of [3H]spiperone from dopamine D2 receptor in Sprague-Dawley albinus rat striatal membranes after 15 mins.
In assay [3] the target is T2, 5-hydroxytryptamine receptor 1A (Rattus norvegicus, UniProt P19327).
T2 sequence (P19327 whole entry): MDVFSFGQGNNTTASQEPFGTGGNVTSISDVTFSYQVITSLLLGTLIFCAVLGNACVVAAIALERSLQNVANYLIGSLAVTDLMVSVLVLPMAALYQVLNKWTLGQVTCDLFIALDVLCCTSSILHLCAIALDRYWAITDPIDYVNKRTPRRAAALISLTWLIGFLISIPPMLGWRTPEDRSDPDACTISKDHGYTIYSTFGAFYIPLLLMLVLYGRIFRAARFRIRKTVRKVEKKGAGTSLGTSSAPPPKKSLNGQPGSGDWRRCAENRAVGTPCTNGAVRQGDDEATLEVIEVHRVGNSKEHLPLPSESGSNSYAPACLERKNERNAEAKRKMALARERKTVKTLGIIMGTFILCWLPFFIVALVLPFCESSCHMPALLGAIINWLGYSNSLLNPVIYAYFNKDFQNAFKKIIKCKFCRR
The assay can be described thus: Displacement of [3H]-8-OH-DPAT from 5-HT1A receptor in Sprague-Dawley albinus rat cerebral cortex membranes after 15 mins.

Assay [4] has as its target 5-hydroxytryptamine receptor 7 (Rattus norvegicus, UniProt P32305). The assay can be described thus: Displacement of [3H]-5-CT from 5HT7 receptor in Sprague-Dawley albinus rat hyphalamic membranes after 120 mins.
The target in assay [5] is 5-hydroxytryptamine receptor 4 (Rattus norvegicus, UniProt Q62758). The assay can be described thus: Displacement of [3H]GR113808 from 5HT4 receptor in Sprague-Dawley albinus rat striatal membranes after 30 mins by scintillation counting.
5-hydroxytryptamine receptor 4, sequence (Q62758 whole entry): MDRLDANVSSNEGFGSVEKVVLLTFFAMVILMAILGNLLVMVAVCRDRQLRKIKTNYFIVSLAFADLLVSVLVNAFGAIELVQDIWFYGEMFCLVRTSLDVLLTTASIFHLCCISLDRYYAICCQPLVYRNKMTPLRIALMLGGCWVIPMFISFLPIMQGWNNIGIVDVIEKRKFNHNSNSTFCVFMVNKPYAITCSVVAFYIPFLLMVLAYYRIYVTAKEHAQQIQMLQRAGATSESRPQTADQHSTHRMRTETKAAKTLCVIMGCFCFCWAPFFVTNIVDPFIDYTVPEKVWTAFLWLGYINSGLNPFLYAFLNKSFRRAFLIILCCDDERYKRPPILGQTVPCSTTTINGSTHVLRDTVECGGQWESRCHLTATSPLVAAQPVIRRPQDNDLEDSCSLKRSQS

5-hydroxytryptamine receptor 2A, sequence (P14842 whole entry): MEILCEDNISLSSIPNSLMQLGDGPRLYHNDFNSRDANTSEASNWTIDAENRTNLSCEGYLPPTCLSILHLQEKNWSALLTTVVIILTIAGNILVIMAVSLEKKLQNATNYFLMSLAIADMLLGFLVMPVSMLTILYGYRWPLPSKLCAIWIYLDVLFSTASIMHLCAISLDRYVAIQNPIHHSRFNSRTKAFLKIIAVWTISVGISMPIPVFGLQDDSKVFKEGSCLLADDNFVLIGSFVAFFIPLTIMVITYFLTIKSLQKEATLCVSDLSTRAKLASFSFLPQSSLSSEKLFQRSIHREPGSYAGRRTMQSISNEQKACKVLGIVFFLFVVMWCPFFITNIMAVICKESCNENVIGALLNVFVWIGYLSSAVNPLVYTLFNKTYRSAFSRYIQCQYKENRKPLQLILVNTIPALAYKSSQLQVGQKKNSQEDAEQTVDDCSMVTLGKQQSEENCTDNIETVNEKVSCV
D(2) dopamine receptor, sequence (P61169 whole entry): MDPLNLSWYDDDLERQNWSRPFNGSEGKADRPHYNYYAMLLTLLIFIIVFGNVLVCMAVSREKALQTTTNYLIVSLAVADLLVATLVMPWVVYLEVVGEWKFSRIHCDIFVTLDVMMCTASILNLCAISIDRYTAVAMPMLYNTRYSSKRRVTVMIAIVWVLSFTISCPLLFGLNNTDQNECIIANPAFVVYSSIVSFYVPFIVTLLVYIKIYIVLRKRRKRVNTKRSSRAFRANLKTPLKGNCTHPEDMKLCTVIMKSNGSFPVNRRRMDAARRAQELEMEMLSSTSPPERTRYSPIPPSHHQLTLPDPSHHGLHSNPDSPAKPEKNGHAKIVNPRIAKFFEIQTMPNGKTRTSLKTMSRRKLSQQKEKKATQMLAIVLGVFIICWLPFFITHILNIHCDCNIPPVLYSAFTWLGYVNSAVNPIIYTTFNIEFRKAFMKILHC
5-hydroxytryptamine receptor 7, sequence (P32305 whole entry): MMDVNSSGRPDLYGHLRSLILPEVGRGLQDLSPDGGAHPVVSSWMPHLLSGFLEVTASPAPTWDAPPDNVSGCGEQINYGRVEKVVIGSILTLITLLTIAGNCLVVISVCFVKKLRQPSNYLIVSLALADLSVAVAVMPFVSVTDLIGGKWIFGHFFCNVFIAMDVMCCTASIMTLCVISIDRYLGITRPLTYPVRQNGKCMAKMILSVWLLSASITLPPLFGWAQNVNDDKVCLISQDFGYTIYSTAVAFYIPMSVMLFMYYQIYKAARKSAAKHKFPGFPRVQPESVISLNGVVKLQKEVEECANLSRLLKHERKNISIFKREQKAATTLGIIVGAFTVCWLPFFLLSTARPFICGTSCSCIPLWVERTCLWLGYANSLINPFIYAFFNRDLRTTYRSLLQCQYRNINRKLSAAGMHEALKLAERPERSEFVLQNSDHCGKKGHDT

In the case of `O=c1n(CCCCNCC2CCc3ccccc3O2)c(O)c2n1CSC2` (stereo not given), the Ki in assay [1] is over 1000 nM.
For the compound `O=c1n(CCCCNCC2CCc3ccccc3O2)c(O)c2n1CCCC2` (stereo not given), the Ki in assay [1] and in assay [2] was over 1000 nM each time.
As to `O=c1n(CCCCNCc2ccc3ccccc3n2)c(O)c2n1CCC2`, the Ki in assay [1] and in assay [2] was over 1000 nM each time.
With `O=c1n(CCCCNCCc2ccc3ccccc3c2)c(O)c2n1CCC2`, the Ki (on D(2) dopamine receptor; in assay [2]) was over 1000 nM each time.
The compound `O=c1n(CCCCNCc2ccc3ccccc3c2)c(O)c2n1CCC2` gave a Ki in assay [1] of over 1000 nM.
As for `O=c1n(CCCCNCCc2cccc3ccccc23)c(O)c2n1CCC2`, the Ki is over 1000 nM in assay [1]; 28 nM in assay [3]; over 1000 nM on D(2) dopamine receptor; over 1000 nM in assay [4]; over 1000 nM in assay [2]; over 1000 nM in assay [5].
As to `O=c1scc(O)n1CCCCCCCCNCC1CCc2ccccc2O1` (stereo not given), the Ki in assay [1] is over 1000 nM.
Same read-out and setting: next, `O=c1scc(O)n1CCCCCCNCC1CCc2ccccc2O1` (stereo not given): over 1000 nM.
Turning to `O=c1scc(O)n1CCCCCNCC1CCc2ccccc2O1` (stereo not given), the Ki in assay [1] was over 1000 nM.
On to `O=c1n(Cc2cccc(CNCC3CCc4ccccc4O3)c2)c(O)c2n1CCC2` (stereo not given), for which the Ki in assay [1] and in assay [2] was over 1000 nM throughout.
On to `O=c1n(Cc2ccc(CNCC3CCc4ccccc4O3)cc2)c(O)c2n1CCC2` (stereo not given), for which the results for the Ki in assay [1], in assay [3] and in assay [2] were over 1000 nM, 28 nM and over 1000 nM, respectively.
As for `O=c1n(CC#CCNCC2CCc3ccccc3O2)c(O)c2n1CCC2` (stereo not given), the Ki in assay [3] is over 1000 nM.
As for `O=c1n(C/C=C/CNCC2CCc3ccccc3O2)c(O)c2n1CCC2` (stereo not given), in assay [1], the Ki is over 1000 nM.
On to `O=c1n(CCCCCCNCC2CCc3ccccc3O2)c(O)c2n1CCC2` (stereo not given), for which the Ki in assay [1] and in assay [2] was over 1000 nM each time.
For `O=c1n(CCCCCNCC2CCc3ccccc3O2)c(O)c2n1CCC2` (stereo not given), the inhibition constant (Ki) in assay [1] and in assay [2] was over 1000 nM throughout.
For `O=c1n(CCCNCC2CCc3ccccc3O2)c(O)c2n1CCC2` (stereo not given), the Ki in assay [1] and in assay [2] was over 1000 nM throughout.
Consider `O=c1scc(O)n1CCCCNCC1CCc2ccccc2O1` (stereo not given), for which the Ki in assay [1] was over 1000 nM.
In assay [3], `O=c1n(CCCCNCCc2ccccn2)c(O)c2n1CCC2` displayed a Ki of over 1000 nM.
Turning to `O=c1n(CCCCNCc2ccccn2)c(O)c2n1CCC2`, the Ki in assay [3] was over 1000 nM.
`O=c1n(CCCCNCCc2cccs2)c(O)c2n1CCC2` had an inhibitory constant (Ki) in assay [3] of over 1000 nM.
On the same count and under the same terms, next, `O=c1n(CCCCNCc2cccs2)c(O)c2n1CCC2`: over 1000 nM; `O=c1n(CCCCNCCc2ccco2)c(O)c2n1CCC2`: over 1000 nM; `O=c1n(CCCCNCc2ccco2)c(O)c2n1CCC2`: over 1000 nM.
Compound `O=c1n(CCCCNCCc2ccccc2)c(O)c2n1CCC2` yielded a Ki in assay [3] of over 1000 nM.
Same read-out and setting: next, `O=c1n(CCCCNCc2ccccc2)c(O)c2n1CCC2`: over 1000 nM.
Same read-out and setting: next, `O=c1n(CCCCNCc2cccc3ccccc23)c(O)c2n1CCC2`: over 1000 nM.
